We go through one molecule from ChEMBL document CHEMBL1255487, “Preclinical evaluation of the antifolate QN254, 5-chloro- N'6'-(2,5-dimethoxy-benzyl)-quinazoline-2,4,6-triamine, as an antimalarial drug candidate” (Antimicrob Agents Chemother, 2010).

One data set deals with T1, Dihydrofolate reductase (Homo sapiens, UniProt P00374).
T1 sequence (P00374 whole entry): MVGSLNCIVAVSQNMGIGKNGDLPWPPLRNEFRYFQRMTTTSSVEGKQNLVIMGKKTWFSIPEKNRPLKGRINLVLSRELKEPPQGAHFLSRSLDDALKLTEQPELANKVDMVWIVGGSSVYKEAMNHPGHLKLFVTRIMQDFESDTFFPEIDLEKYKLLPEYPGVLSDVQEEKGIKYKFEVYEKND
Put plainly: Binding affinity to human recombinant DHFR expressed in Escherichia coli BL21(DE3) by competitive binding assay.

Data set [1] deals with Plasmodium berghei. Put plainly: Antimalarial activity against Plasmodium berghei ANKA infected in NMRI mice (Mus musculus) assessed as cure rate at 10 mg/kg, perorally administered as single dose […]. The format is functional. The note with it: route oral. The essentials:
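Female NMRI mice (20–22 g), 5 per group, infected intravenously with 0.2 ml of 1 × 10^8 parasitized erythrocytes/ml from a fresh donor mouse. Compound suspended in 0.5% carboxymethyl cellulose and given orally. Survival followed to day 30 post-infection; an animal was scored cured if it survived to day 30 without parasites.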

Data set [2] is described as follows: Tmax in CD-1 mouse at 25 mg/kg, po. More on the design: dose 25 mg/kg, route oral. It counts as ADME, organism-based. Conditions: in vivo. The essentials:
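Mice dosed with 25 mg/kg p.o. as a 2.5 mg/ml suspension in 0.5% CMC, or with 5 mg/kg i.v. at 1 mg/ml in 10% NMP, 30% PEG 400 and 60% of 10% vitamin E-TPGS. Blood sampled at several time points. Plasma extracted with acidified acetonitrile (8:1) and quantified by LC-MS, LLOQ 12 ng/ml.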

Data set [3] has as its system Plasmodium berghei. Kind of data set: Antimalarial activity against Plasmodium berghei ANKA infected in NMRI mice (Mus musculus) assessed as mean survival time at 3 times 30 mg/kg, perorally. It counts as functional. The note with it: route oral. The essentials: (§1)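 Infection: 5 female NMRI mice (20–22 g) per group, inoculated intravenously with 0.2 ml of donor blood at 1 × 10^8 parasitized erythrocytes/ml. Oral administration in 0.5% carboxymethyl cellulose. Survival time recorded up to 30 days after infection and averaged per group.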

The next data set relates to Mus musculus. Put plainly: Toxicity in NMRI mice (Mus musculus) infected with Plasmodium berghei ANKA at 30 mg/kg, perorally administered as single dose measured up to 30 days postinfection. The format is organism-based. Conditions: in vivo, po, 720 h. Set-up: dose 30 mg/kg, route oral.
Data set [4] concerns Plasmodium berghei. Put plainly: Antimalarial activity against Plasmodium berghei ANKA infected in NMRI mice (Mus musculus) assessed as survival rate at 100 mg/kg, perorally administered as single dose. The format is functional. The note with it: route oral. The essentials:
as §1

For data set [5], the system named is Plasmodium berghei. Put plainly: Antimalarial activity against Plasmodium berghei ANKA infected in NMRI mice (Mus musculus) assessed as mean survival time at 3 times 60 mg/kg, perorally. It counts as functional, organism-based. Set-up: dose 60 mg/kg.

SMILES strings stand for the structures. pKi: −log10 of the molar value. Activity calls are given as the source filed them. The rule behind the calls is not given here.

By pKi is commonly meant the Ki on a negative log10 scale, so that one unit is a factor of ten. Broadly, the Tmax is the time from dosing to the highest level. For the molecule `COc1ccc(OC)c(CNc2ccc3nc(N)nc(N)c3c2Cl)c1`, the pKi on Dihydrofolate reductase is 7.99. The Activity in the data set with Plasmodium berghei [1] and in the data set with Mus musculus was 0% in each case. For the same molecule, the time to peak (Tmax) in data set [2] turned out to be 4 h. The Survival came to 28.4 days with Plasmodium berghei [3] and 23.4 days with Plasmodium berghei [4]. Further, in the data set on Plasmodium berghei [5], the result was inactive.
